Results gathered from unrelated publications.
Target: Serine/threonine-protein kinase 3 (STK3, Homo sapiens, UniProt Q13188)
Residues used in one study (Q13188 1-491): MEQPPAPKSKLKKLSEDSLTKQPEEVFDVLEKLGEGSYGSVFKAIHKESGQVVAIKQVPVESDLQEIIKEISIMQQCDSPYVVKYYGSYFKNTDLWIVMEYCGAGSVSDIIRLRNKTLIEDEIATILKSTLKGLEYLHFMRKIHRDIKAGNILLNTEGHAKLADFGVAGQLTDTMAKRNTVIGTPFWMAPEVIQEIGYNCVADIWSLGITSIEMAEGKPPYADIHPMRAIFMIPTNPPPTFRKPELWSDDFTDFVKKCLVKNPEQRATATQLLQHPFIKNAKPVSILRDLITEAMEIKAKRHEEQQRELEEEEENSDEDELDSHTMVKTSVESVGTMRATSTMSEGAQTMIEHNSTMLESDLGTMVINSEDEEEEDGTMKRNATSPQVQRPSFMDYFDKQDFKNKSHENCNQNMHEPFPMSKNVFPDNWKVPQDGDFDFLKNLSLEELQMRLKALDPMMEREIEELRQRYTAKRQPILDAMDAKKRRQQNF

| Structure (SMILES) | observed | action | method | concentration | endpoint | result |
| --- | --- | --- | --- | --- | --- | --- |
| Cc1ccc(NC(=O)c2ccnc(C(F)(F)F)c2)cc1-c1cc(OCCO)nc(N2CCOCC2)c1 | binding | – | – | 1 µM | remaining binding | 79% |
| CC#CC(=O)N1CCC[C@H]1c1nc(-c2ccc(C(=O)Nc3ccccn3)cc2)c2c(N)nccn12 | enzyme activity | inhibitor | – | 1 µM | inhibition | 19% |
| Cc1cc(O)c(-c2ccc([C@@H](C)CN(C)C)cc2)c2c1[nH]c(=O)c1sccc12 | enzyme activity | inhibitor | – | 0.1 µM | inhibition | 9.39% |
| CC(C)S(=O)(=O)c1ccc2nccc(Nc3ccc4sc(C5CCCC5)nc4c3)c2c1 | enzyme activity | inhibitor | – | 1 µM | activity vs control | 103% |
| CO[C@@H]1[C@H](N(C)C(=O)c2ccccc2)C[C@H]2O[C@]1(C)n1c3ccccc3c3c4c(c5c6ccccc6n2c5c31)C(=O)NC4 | enzyme activity | inhibitor | – | 1 µM | inhibition | 100% |
| C#Cc1cc(-c2cc(Nc3nc(N[C@@H](C)c4ccc(F)cn4)ncc3Cl)n[nH]2)ccc1C=O | enzyme activity | inhibitor | – | 0.2 µM | inhibition | 29.9% |
| CN1CCN(C(=O)c2ccc(NC(=O)Nc3ccc(N(C)c4ccnc(Nc5ccc(CS(C)(=O)=O)cc5)n4)cc3)cc2)CC1 | binding | – | – | 1 µM | remaining binding | 16% |
| COc1ccc2oc(-c3ccc4nc(N)oc4c3)c/c(=N\c3ccccc3NC(=O)CCN)c2c1 | binding | – | – | 1 µM | remaining binding | 79% |
| CCCCC(=O)Nc1ccc(-c2ccc3ncn(CCC)c(=O)c3c2)cn1 | binding | – | competition with immobilised ligand | 0.5 µM | remaining binding | 73% |
